From ChEMBL document CHEMBL3797150, “Lupeol Isolated from Sorbus commixta Suppresses 1α,25-(OH)2D3-Mediated Osteoclast Differentiation and Bone Loss in Vitro and in Vivo” (J Nat Prod, 2016)
The source made the active and inactive calls. The rule behind the calls is not given here.

How the values were obtained:
[1] = Downregulation of RANKL-induced NFATc1 levels in mouse bone marrow macrophages at 5 to 20 uM after 24 hrs by Western blot analysis in presence of M-CSF; assay type: functional, cell-based; settings: Macrophage
In short: (§1)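 Bone marrow macrophages made with 50 ng/mL M-CSF, exposed to compound and RANKL for 24 h; c-Fos and NFATc1 protein by Western blot, β-actin as loading control, ECL detection.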

Osteoclast [2] = assay: Induction of disruption of 1alpha,25-(OH)2D3/PGE2-induced F-actin ring formation in mouse osteoclasts obtained from coculturing mouse calvarial osteoblasts with mouse bone marrow macrophages at 20 uM after 48 hrs by Alexa Fluor 488-conjugated phalloidin staining based fluorescence microscopy; assay type: functional, cell-based
In short: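 Bone marrow cells and calvarial osteoblasts cocultured 6–7 days on collagen with 0.1 μM 1α,25-(OH)2D3 or 10 μM PGE2; mature osteoclasts released with 0.2% collagenase (37 °C, 30 min). Treated 48 h, fixed in paraformaldehyde, F-actin rings stained with Alexa Fluor 488-phalloidin and viewed by fluorescence microscopy at 100×.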

[3] = Downregulation of 1alpha,25-(OH)2D3-induced RANKL mRNA expression in mouse calvarial osteoblasts at 5 and 10 uM after 24 hrs by RT-PCR method; assay type: functional, cell-based; settings: Calvarial osteoblast
In short: (§2)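 Calvarial osteoblasts from newborn mice grown 24 h in α-MEM with 10% FBS and 0.1 μM 1α,25-(OH)2D3, with or without compound. Total RNA reverse-transcribed, then PCR for RANKL (587 bp), OPG (720 bp), M-CSF (516 bp) and GAPDH (452 bp) as control. Products run on 2% agarose with ethidium bromide; three independent experiments.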

Mus musculus [4] = organism: Mus musculus; assay: Decrease in 1alpha,25-(OH)2D3-induced phosphate levels in hypercalcemic C57BL/6 mouse serum at […]/day […]; assay type: functional, organism-based
In short: (§3)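 C57BL/6 males, 6 weeks old, groups of five; 1α,25-(OH)2D3 given subcutaneously on three consecutive days, then PBS or compound at 25 or 100 μg/kg/day for 3 days; sacrifice on day 8. Serum calcium and phosphate by colorimetric kits, RANKL by ELISA; mean ± SD, Student's t test.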

Mus musculus [5] = organism: Mus musculus; assay: Decrease in 1alpha,25-(OH)2D3-induced calcium levels in hypercalcemic C57BL/6 mouse serum at […] for […]; assay type: functional, organism-based; in short: as §3
Osteoclast [6] = assay: Inhibition of bone resorption in mouse osteoclasts obtained from coculturing mouse calvarial osteoblasts with mouse bone marrow macrophages assessed as inhibition of pit formation at 20 uM after 48 hrs by Mayer's hematoxylin staining based light microscopy; assay type: functional, cell-based
In short: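 Mature osteoclasts from collagen-gel cocultures (0.1 μM 1α,25-(OH)2D3 or 10 μM PGE2; collagenase release) replated on dentin slices with compound for 48 h. Cells removed, slices stained with Mayer's hematoxylin, pits counted per slice by light microscopy at 100×; three independent experiments.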

[7] = molecular target: Transcription factor p65 (Mus musculus) (UniProt Q04207); assay: Downregulation of RANKL-induced p65 nuclear translocation in mouse bone marrow macrophages at 5 to 20 uM after 30 mins by Western blot analysis in presence of M-CSF
Transcription factor p65 (Mus musculus), sequence (Q04207 whole entry): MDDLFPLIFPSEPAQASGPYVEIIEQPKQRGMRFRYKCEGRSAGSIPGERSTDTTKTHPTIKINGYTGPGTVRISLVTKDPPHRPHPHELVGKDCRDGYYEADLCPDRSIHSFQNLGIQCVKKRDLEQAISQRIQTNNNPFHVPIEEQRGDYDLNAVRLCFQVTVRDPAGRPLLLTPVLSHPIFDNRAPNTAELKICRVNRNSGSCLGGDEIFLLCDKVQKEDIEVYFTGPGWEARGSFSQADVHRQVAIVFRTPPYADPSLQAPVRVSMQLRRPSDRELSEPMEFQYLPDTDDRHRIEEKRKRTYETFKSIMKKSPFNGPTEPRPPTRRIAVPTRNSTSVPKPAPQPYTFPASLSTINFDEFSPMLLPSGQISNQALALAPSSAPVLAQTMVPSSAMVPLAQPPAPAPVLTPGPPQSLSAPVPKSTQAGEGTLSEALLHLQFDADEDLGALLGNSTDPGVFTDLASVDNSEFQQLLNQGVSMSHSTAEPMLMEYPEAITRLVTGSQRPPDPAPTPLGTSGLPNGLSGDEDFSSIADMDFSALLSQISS

[8] = Downregulation of RANKL-induced JNK phosphorylation in mouse bone marrow macrophages after 15 mins by Western blot analysis in presence of M-CSF
In short: (§4)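 Bone marrow macrophages from tibiae of 4–6-week ICR males, taken as cells adherent after 16–20 h in 50 ng/mL M-CSF. Treated with compound plus RANKL for 15 min, then lysed; phospho and total ERK, JNK and p38 detected by Western blot with ECL.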

[9] = molecular target: Transcription factor p65 (Mus musculus) (UniProt Q04207); assay: Downregulation of RANKL-induced p65 phosphorylation in mouse bone marrow macrophages at 5 to 20 uM after 30 mins by Western blot analysis in presence of M-CSF
[10] = Cytotoxicity against mouse calvarial osteoblasts assessed as cell viability at 1 to 20 uM after 2 to 4 days by MTT assay; assay type: cell-based; settings: calvarial osteoblast
In short: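 Primary calvarial osteoblasts from 1–2-day-old newborn mice (serial collagenase/dispase digests, fractions 2–5) exposed to 1, 5, 10, 20 μM for 2 days, or kept for at least 4 days with medium changed every 2–3 days; viability by MTT. Mean ± SD of three independent experiments.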

[11] = Downregulation of RANKL-induced ERK phosphorylation in mouse bone marrow macrophages after 15 mins by Western blot analysis in presence of M-CSF; in short: as §4
[12] = molecular target: T1, NF-kappa-B inhibitor alpha (Mus musculus) (UniProt Q9Z1E3); assay: Downregulation of RANKL-induced IkappaB alpha phosphorylation in mouse bone marrow macrophages at 5 to 20 uM after 30 mins by Western blot analysis in presence of M-CSF
T1 sequence (whole entry): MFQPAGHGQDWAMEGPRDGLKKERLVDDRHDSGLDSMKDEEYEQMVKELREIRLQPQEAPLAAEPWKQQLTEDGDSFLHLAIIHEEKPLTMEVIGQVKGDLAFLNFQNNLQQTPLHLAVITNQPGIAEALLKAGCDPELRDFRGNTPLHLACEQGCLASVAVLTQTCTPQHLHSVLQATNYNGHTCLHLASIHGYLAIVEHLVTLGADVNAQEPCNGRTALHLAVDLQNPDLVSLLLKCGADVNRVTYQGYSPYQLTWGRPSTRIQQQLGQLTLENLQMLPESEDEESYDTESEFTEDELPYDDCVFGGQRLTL

[13] = Downregulation of RANKL-induced p38 MAPK phosphorylation in mouse bone marrow macrophages after 15 mins by Western blot analysis in presence of M-CSF; in short: as §4
Mus musculus [14] = assay: Decrease in 1alpha,25-(OH)2D3-induced OPG levels in hypercalcemic C57BL/6 mouse serum at 5 to 100 ug/kg/day for 5 days; assay type: functional, organism-based
Calvarial osteoblast [15] = assay: Effect on 1alpha,25-(OH)2D3-induced OPG mRNA expression in mouse calvarial osteoblasts at 5 and 10 uM after 24 hrs by RT-PCR method; assay type: functional, cell-based; in short: as §2
Calvarial osteoblast [16] = assay: Effect on 1alpha,25-(OH)2D3-induced M-CSF mRNA expression in mouse calvarial osteoblasts at 5 and 10 uM after 24 hrs by RT-PCR method; assay type: functional, cell-based; in short: as §2
Calvarial osteoblast [17] = assay: Inhibition of 1alpha,25-(OH)2D3-induced osteoclasts differentiation in mouse calvarial osteoblasts cocultured with mouse bone marrow macrophages incubated for 6 days by TRAP staining based microscopy; assay type: functional, cell-based
In short: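 Bone marrow cells (1 × 10^7) cocultured 6 days with calvarial osteoblasts (1 × 10^6) in α-MEM with 10% FBS and 0.1 μM 1α,25-(OH)2D3. Cells fixed in formaldehyde and ethanol–acetone, then TRAP-stained; TRAP-positive cells with three or more nuclei counted as osteoclasts.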

[18] = tested on: primary calvarial osteoblasts (Mus musculus); assay: Induction of primary calvarial osteoblasts differentiation assessed as alkaline phosphatase activity at 1 to 20 uM using p-nitrophenyl phosphate as substrate after 7 to 14 days in presence of 1alpha,25-(OH)2D3
Mus musculus [19] = organism: Mus musculus; assay: Decrease in 1alpha,25-(OH)2D3-induced RANKL levels in hypercalcemic C57BL/6 mouse serum at […] […] by ELISA method; assay type: functional, organism-based; in short: as §3
[20] = tested on: primary calvarial osteoblasts (Mus musculus); assay: Induction of primary calvarial osteoblasts differentiation assessed as […] in alkaline phosphatase activity using p-nitrophenyl phosphate as substrate at 10 to 20 uM after 4 days
[21] = Downregulation of RANKL-induced c-fos levels in mouse bone marrow macrophages at 5 to 20 uM after 24 hrs by Western blot analysis in presence of M-CSF; assay type: functional, cell-based; settings: Macrophage; in short: as §1

## C=C(C)[C@@H]1CC[C@]2(C)CC[C@]3(C)[C@H](CC[C@@H]4[C@@]5(C)CC[C@H](O)C(C)(C)[C@@H]5CC[C@]43C)[C@@H]12 [LUPEOL]
[1]
  Activity: Active
Osteoclast [2]
  Activity: Active
[3]
  Activity: Active
Mus musculus [4]
  Activity: inactive
Mus musculus [5]
  Activity: inactive
Osteoclast [6]
  inhibition: Active
[7]
  inhibition: Active
[8]
  inhibition: inactive
[9]
  Activity: Active
[10]
  Activity: Non-toxic
[11]
  inhibition: Dose-dependent effect
[12]
  Activity: Active
[13]
  inhibition: Dose-dependent effect
Mus musculus [14]
  Activity: inactive
Calvarial osteoblast [15]
  Activity: inactive
Calvarial osteoblast [16]
  Activity: inactive
Calvarial osteoblast [17]
  inhibition: Active
[18]
  Activity: inactive
Mus musculus [19]
  Activity: Active
[20]
  Activity: Active
[21]
  Activity: Active
